# In ChEMBL document CHEMBL3108707, “Design, synthesis and structure-activity relationships of some novel, highly potent anti-invasive (E)- and (Z)-stilbenes” (2013):
# The source made the active and inactive calls. No cut-off for these calls is given here.
# Key:
# [1] = Antiinvasive activity against human MCF7/6 cells assessed as minimum log concentration required to show activity after 8 days by hematoxylin and eosin staining-based chick heart invasion assay; assay type: functional; set-up: unit: log(µmol/L)
# How it was run: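 Confronting cultures were set up as chick heart fragments (9-day embryos) plus MCF-7/6 aggregates, 8 days at 37 °C. Compound was dosed in DMSO at 10, 1, 0.1 and 0.01 µmol/L, in duplicate, and grades were scored histologically. c_min is the lowest concentration where both repeats gave grade I or II; inconclusive cases were repeated. A single active repeat counted if all repeats at 10-fold higher were active. The value is reported as log c_min.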
# MCF7/6 [2] = assay: Antiinvasive activity against human MCF7/6 cells assessed as decrease in occupying outer fibroblast-like and myoblast cell layers at 0.01 umol/L after 8 days by hematoxylin and eosin staining assay; assay type: functional, cell-based
# How it was run: (§1)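 Precultured heart fragments from 9-day-old chick embryos (0.4 mm diameter) were paired with MCF-7/6 aggregates (0.2 mm). Pairs sat overnight at 37 °C on semi-solid agar, then spun 8 days in suspension (37 °C, 120 rpm, 10% CO₂) with compound added in DMSO. Runs were usually in duplicate; 10 µmol/L often single. 7 µm sections were scored histologically for invasion grade 0–IV, with alternate sections stained with 5D10 antibody.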
# MCF7/6 [3] = assay: Antiinvasive activity against human MCF7/6 cells assessed as decrease in occupying outer fibroblast-like and myoblast cell layers at 1 umol/L after 8 days by hematoxylin and eosin staining assay; assay type: functional, cell-based; how it was run: as §1
# MCF7/6 [4] = assay: Antiinvasive activity against human MCF7/6 cells assessed as occupying less than half of original amount of heart tissue at 0.1 umol/L after 8 days by hematoxylin and eosin staining assay; assay type: functional, cell-based; how it was run: as §1
# MCF7/6 [5] = assay: Antiinvasive activity against human MCF7/6 cells assessed as decrease in occupying outer fibroblast-like and myoblast cell layers at 0.1 umol/L after 8 days by hematoxylin and eosin staining assay; assay type: functional, cell-based; how it was run: as §1
# MCF7/6 [6] = assay: Antiinvasive activity against human MCF7/6 cells assessed as decrease in occupying outer fibroblast-like and myoblast cell layers at 10 umol/L after 8 days by hematoxylin and eosin staining assay; assay type: functional, cell-based; how it was run: as §1
# MCF7/6 [7] = assay: Antiinvasive activity against human MCF7/6 cells assessed as precultured chick heart tissue fragment attachment without occupying heart tissue and outermost fibroblastic cell layers at 1 umol/L after 8 days by hematoxylin and eosin staining assay; assay type: functional, cell-based; how it was run: as §1
# MCF7/6 [8] = assay: Antiinvasive activity against human MCF7/6 cells assessed as chick precultured heart tissue fragment attachment without occupying heart tissue and outermost fibroblastic cell layer at 0.1 umol/L after 8 days by hematoxylin and eosin staining assay; assay type: functional, cell-based; how it was run: as §1
# MCF7/6 [9] = assay: Antiinvasive activity against human MCF7/6 cells assessed as occupying more than half of original amount of chick precultured heart tissue fragment at 10 umol/L after 8 days by hematoxylin and eosin staining assay; assay type: functional, cell-based; how it was run: as §1
# MCF7/6 [10] = assay: Antiinvasive activity against human MCF7/6 cells assessed as occupying less than half of original amount of chick precultured heart tissue fragment at 10 umol/L after 8 days by hematoxylin and eosin staining assay; assay type: functional, cell-based; how it was run: as §1
# MCF7/6 [11] = assay: Antiinvasive activity against human MCF7/6 cells assessed as precultured chick heart tissue fragment attachment without occupying heart tissue and outermost fibroblastic cell layer at 10 umol/L after 8 days by hematoxylin and eosin staining assay; assay type: functional, cell-based; how it was run: as §1
# MCF7/6 [12] = assay: Antiinvasive activity against human MCF7/6 cells assessed as occupying less than half of original amount of heart tissue at 1 umol/L after 8 days by hematoxylin and eosin staining assay; assay type: functional, cell-based; how it was run: as §1
compound,measurement,setting,value
Fc1ccc(/C=C\c2ccccc2)cc1,logMEC,[1],-2
same,Activity,MCF7/6 [2],Active
Fc1ccc(/C=C/c2ccccc2)cc1,Activity,MCF7/6 [3],Active
same,Activity,MCF7/6 [4],inactive
Fc1ccc(/C=C/c2ccc(F)cc2)cc1,Activity,MCF7/6 [5],Active
same,logMEC,[1],-2
same,Activity,MCF7/6 [2],Active
same,Activity,MCF7/6 [6],Active
COc1cc(/C=C\c2ccccc2)cc(OC)c1OC,Activity,MCF7/6 [5],Active
same,logMEC,[1],-2
same,Activity,MCF7/6 [2],Active
same,Activity,MCF7/6 [3],Active
same,Activity,MCF7/6 [7],Active
same,Activity,MCF7/6 [6],Active
COc1ccc(/C=C/c2ccccc2)cc1,Activity,MCF7/6 [8],Active
same,Activity,MCF7/6 [5],Active
same,logMEC,[1],-1
same,Activity,MCF7/6 [9],inactive
COc1cc(/C=C/c2ccc(F)cc2)cc(OC)c1OC,logMEC,[1],0
same,Activity,MCF7/6 [4],inactive
same,Activity,MCF7/6 [6],Active
COc1ccc(/C=C/c2ccc(F)cc2)cc1,Activity,MCF7/6 [5],Active
same,logMEC,[1],-2
same,Activity,MCF7/6 [2],Active
same,Activity,MCF7/6 [6],Active
C(=C\c1ccccc1)/c1ccccc1,Activity,MCF7/6 [10],inactive
same,Activity,MCF7/6 [5],Active
same,logMEC,[1],-1
same,Activity,MCF7/6 [3],Active
same,Activity,MCF7/6 [7],Active
COc1cc(/C=C/c2ccccc2)cc(OC)c1OC,logMEC,[1],-1
same,Activity,MCF7/6 [6],Active
COc1cc(/C=C\c2ccc(F)cc2)cc(OC)c1OC,logMEC,[1],1
same,Activity,MCF7/6 [11],Active
same,Activity,MCF7/6 [4],inactive
same,Activity,MCF7/6 [12],inactive
